Assay outcomes: PubChem, several laboratories
In the library only some 2.2% were active in any assay of this set; here they are far more common.
GAA850 FXN act: FXN promoter activators, primary screen, cell-based, luciferase luminescence, HEK293 lucGAA850. activation, % at 6 µM. AID 540364, 2011. actives 0.56% (n = 360,000). HEK293 lucGAA850 FXN promoter luciferase reporter, 24 h; percent of 10 µM SAHA response;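 active means activation above the average of all compounds screened plus 3 SD, cutoff fixed separately per campaign, cut at about 7.5% in these data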;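 further: 0% = DMSO wells and 100% = 10 µM SAHA wells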
NR2E3 ag-1: inhibitors of NR2E3-RetCOR corepressor binding, primary screen, NR2E3 agonist project, biochemical, TR-FRET, GST-NR2E3, biotin-RetCOR; Photoreceptor-specific nuclear receptor (Homo sapiens), Q9Y5X4; inhibition of corepressor binding, % at 4.78 µM; 1536-well; actives 0.12% (n = 320,000);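 active means percent inhibition above the cutoff of mean plus 3 SD of all tested compounds, set per screening campaign, cut at about 20% in these data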;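 further: 0% = DMSO wells and 100% = biotin wells as full block of FRET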
Target sequence (Q9Y5X4 whole entry, looked up): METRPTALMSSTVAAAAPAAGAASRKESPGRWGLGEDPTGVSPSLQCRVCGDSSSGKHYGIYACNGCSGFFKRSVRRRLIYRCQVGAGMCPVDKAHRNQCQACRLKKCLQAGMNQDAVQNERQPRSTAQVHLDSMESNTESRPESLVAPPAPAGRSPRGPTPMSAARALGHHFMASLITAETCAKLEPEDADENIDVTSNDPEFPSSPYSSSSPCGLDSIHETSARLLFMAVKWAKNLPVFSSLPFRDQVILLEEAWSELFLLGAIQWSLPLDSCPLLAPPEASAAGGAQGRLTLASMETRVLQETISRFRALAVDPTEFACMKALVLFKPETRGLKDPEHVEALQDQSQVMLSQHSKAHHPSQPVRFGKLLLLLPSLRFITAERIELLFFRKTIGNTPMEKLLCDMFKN
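System: GST-tagged NR2E3 plus biotinylated RetCOR corepressor; Amount: 1.35 nM GST-tagged NR2E3 final; Dosing: single nominal compound dose of 4.8 µM; Schedule: 5 h incubation at 4 °C; Technique: TR-FRET with europium anti-GST and streptavidin-D2, 340 nm excitation; Controls: biotin wells as high control, 0.6% DMSO wells as low control.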
V-ATPase pHluor: regulators of yeast V-ATPase proton pumping, primary screen, pHLuorin cytosolic pH fluorescence; S. cerevisiae; response, % at 10 µM; actives 0.37% (n = 350,000); in the data active means response mostly above about 7.3%, no sharp cut-off; inactive means mostly below about 5.4%; further: actives read high
NR2E3 ag-2: NR2E3 agonists in two-hybrid cells, primary screen, cell-based, luminescence, CHO-S, Gal4-NCOR/VP16-NR2E3; Photoreceptor-specific nuclear receptor (Homo sapiens), Q9Y5X4; luciferase; inhibition of corepressor binding, % at 3.98 µM; actives 0.35% (n = 360,000); AID 602229, 2012;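 active means inhibition above the mean of all tested compounds plus 3 SD, cut at about 70% in these data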;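 further: 0% = DMSO with NR2E3 transfected cells and 100% = cells lacking NR2E3 construct; higher means lower luciferase signal from less NR2E3 corepressor binding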
Env fusion inh: inhibitors of HIV-1 Env-driven cell-cell fusion, primary screen, HeLa-JRFL effector, CEM21 target cells, luciferase | actives 1.1% (n = 360,000) | AID 651610, 2012 | inhibition, % at 12.3 µM;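 active means mean replicate inhibition score of at least 50 and every replicate individually at or above 50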;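 further: 0% = plate neutral controls and 100% = maraviroc near 300 nM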
GalR3 antag: GalR3 antagonists in HEK293 cells, primary screen, cell-based, fluorescence readout | Galanin receptor type 3 (Homo sapiens), O60755 | HEK293 GalR3-CNG cAMP membrane potential fluorescence; galR3 body fused to GalR1 C-terminus | inhibition, % at 3 µM | actives 0.44% (n = 360,000) | AID 651719, 2012;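 active means inhibition above the screen-wide average plus 3 SD, cut at about 13% in these data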;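 further: forskolin and galanin both at EC90 stimulate the cells; cAMP rise reported by CNG channel membrane potential dye signal; 0% = forskolin plus galanin with DMSO and 100% = forskolin alone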
Target sequence (O60755 1-299 limits assumed): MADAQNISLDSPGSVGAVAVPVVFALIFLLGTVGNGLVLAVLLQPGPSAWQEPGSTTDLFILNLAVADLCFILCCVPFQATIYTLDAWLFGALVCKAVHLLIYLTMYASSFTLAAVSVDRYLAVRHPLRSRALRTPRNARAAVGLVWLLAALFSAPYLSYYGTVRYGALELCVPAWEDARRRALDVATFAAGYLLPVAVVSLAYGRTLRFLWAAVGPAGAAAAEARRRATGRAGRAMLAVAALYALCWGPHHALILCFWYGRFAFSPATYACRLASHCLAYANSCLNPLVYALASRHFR
Starred values were filed as active, the others as inactive; . = no result given; [ ] = dose if it differs, or a comment.

SMILES	GAA850 FXN act	NR2E3 ag-1	V-ATPase pHluor	NR2E3 ag-2	Env fusion inh	GalR3 antag
C[C@@H]1CCCCO[C@@H](CN(C)Cc2ccc(C(F)(F)F)cc2)[C@H](C)CN([C@@H](C)CO)C(=O)c2cc(NC(=O)Nc3ccc4c(c3)OCO4)ccc2O1	.	.	.	.	55*[16.7 µM]	.
C[C@H]1CCCCO[C@@H](CN(C)Cc2ccc(C(F)(F)F)cc2)[C@@H](C)CN([C@@H](C)CO)C(=O)c2cc(NC(=O)Cc3ccccc3)ccc2O1	.	.	.	.	75*[16.7 µM]	.
CC1(C)Cc2cccc(Oc3cc(NN4CCCCC4)c([N+](=O)[O-])cc3[N+](=O)[O-])c2O1	0	2	7	-3	72*	-5
CC(C)C[C@H](NC(=O)c1nc[nH]c1C(=O)N[C@@H](CC(C)C)C(=O)OCc1ccccc1)C(=O)OCc1ccccc1	1	-1	-6	22	71*	-2
COc1ccc(-c2nnc(SCc3nnc(-c4ccc(Cl)cc4)o3)n2-c2ccccc2)cc1	2	3	-7	25	65*	-5
Cc1ccc(C(=O)Nc2ncc(Cc3ccc(F)cc3)s2)o1	0	0	2	0	-146	-3
C[C@H](CO)N1C[C@H](C)[C@H](CN(C)C(=O)Nc2ccc(C(F)(F)F)cc2)Oc2ccc(NC(=O)Nc3ccc(F)cc3)cc2C1=O	.	.	.	.	23[16.7 µM]	.
COc1ccc(/C=N/Nc2nncc3ccccc23)cc1	6	3	-1	-171	-52	-7
Cc1noc(C)c1NC(=O)Nc1ccc2c(c1)CC(=O)N([C@@H](C)CO)C[C@@H](C)[C@H](CN(C)CC1CC1)O2	.	.	.	.	-7[16.7 µM]	.
COc1cccc(S(=O)(=O)N[C@@H]2CC[C@@H](CC(=O)NCc3ccncc3)O[C@H]2CO)c1	.	.	.	.	14[16.7 µM]	.
COc1ccccc1C(=O)N1CCN(C(=O)c2oc3ccc(C)cc3c2C)CC1	2	-1	3	19	66*	-1
CC1Cc2ccccc2N1C(=O)CSc1nc2c(c(=O)n(C)c(=O)n2C)n1Cc1ccccc1 (stereo not drawn)	2	4	-3	-5	56*	4
COc1ccccc1CNC(=O)c1cc(-c2ccccc2C)n(CC2CC(c3cccc([N+](=O)[O-])c3)=NO2)n1 (stereo not drawn)	-3	2	3	-38	60*	-4
C[C@@H]1CN([C@H](C)CO)C(=O)c2cc(C3=CCCCC3)cnc2O[C@H]1CN(C)C(=O)c1ccccn1	.	.	.	.	-54[16.7 µM]	.
NC(COCc1ccccc1)c1csc(Nc2ccccn2)n1 (stereo not drawn)	2	.	.	-5	18	-6
O=C(CCN1CCCCC1)N[C@H]1CC[C@H](CCn2cc(-c3ccccc3)nn2)O[C@@H]1CO	.	.	.	.	77*[16.7 µM]	.
C[C@@H]1CN([C@H](C)CO)C(=O)c2cc(NC(=O)c3ccccc3)ccc2O[C@@H](C)CCCCO[C@H]1CN(C)S(C)(=O)=O	.	.	.	.	-6[16.7 µM]	.
CCCc1[nH]nc2c1C(Cc1ccccc1)C(C#N)=C(N)O2 (stereo not drawn)	2	-4	6	12	64*	7
COc1ccc(S(=O)(=O)N(C)C[C@@H]2Oc3ccc(NC(=O)C4CCCCC4)cc3CC(=O)N([C@H](C)CO)C[C@@H]2C)cc1	.	.	.	.	74*[16.7 µM]	.
Cc1ccc(S(=O)(=O)N(C)C[C@H]2Oc3ccc(NC(=O)Cc4cn(C)c5ccccc45)cc3CC(=O)N([C@@H](C)CO)C[C@@H]2C)cc1	.	.	.	.	1[16.7 µM]	.
COc1ccc(OCC(=O)N2CCN(S(=O)(=O)c3ccccc3[N+](=O)[O-])CC2)cc1	4	-2	0	9	5	9
COc1ccccc1OC(C)C(=O)Nc1nc(-c2ccc(S(=O)(=O)N3CCOCC3)cc2)cs1 (stereo not drawn)	1	0	-2	11	60*	-4
COC(=O)C[C@@H]1C=C[C@H](NC(=O)c2cnccn2)[C@@H](CO)O1	.	.	.	.	-7	-7
COc1ccc(C2CC(=O)c3cc(OC)c(OC)cc32)cc1OC (stereo not drawn)	2	2	-2	-13	-2	-3
COc1ccc(S(=O)(=O)Nc2ccc3c(c2)CC(=O)N([C@@H](C)CO)C[C@@H](C)[C@@H](CN(C)S(=O)(=O)c2ccc(Cl)cc2)O3)cc1	.	.	.	.	-16[16.7 µM]	.
SMILES	GAA850 FXN act	NR2E3 ag-1	V-ATPase pHluor	NR2E3 ag-2	Env fusion inh	GalR3 antag
CC1(C)CC(N2CCN(Cc3ccccc3)CC2)=CC(=[N+]2CCCCC2)C1	1	0	6	8	-2	-3
COc1cc2sc3ccc(C#Cc4ccccn4)cc3c(=O)c2cc1OC	8	-16	1	-8	56*	-6
CC(C)(C)c1nc(C(C)(C)C)c(Br)c(=O)[nH]1	2	-1	-1	-1	72*	-7
COc1ccc(-c2noc(N3CCC(C(=O)N4CCN(c5ccccn5)CC4)CC3)n2)cc1	-3	1	1	12	63*	8
CC(=O)c1cccc(NC(=O)Nc2cnn(Cc3ccc(Cl)cc3Cl)c2)c1	-1	3	-1	-5	64*	-8
C[C@H]1[C@H](C)CC[C@]2(C(=O)O)CC[C@]3(C)C(=CC[C@@H]4[C@@]5(C)C[C@@H](O)[C@H](O)C(C)(C)[C@@H]5CC[C@]43C)[C@H]12	-2	3	9	94*	.	.
C[C@@H]1CN([C@@H](C)CO)C(=O)c2cc(-c3ccccc3F)cnc2O[C@@H]1CN(C)C(=O)C1CC1	.	.	.	.	16[16.7 µM]	.
CN(C)c1nc(-c2ccccn2)nnc1-c1ccccc1	-6	2	1	10	-195	3
Cc1ccc(NS(=O)(=O)c2ccc(-c3cnc(C4CC4)o3)cc2)cc1	-3	-4	-5	37	-63	-1
C[C@H](CO)N1C[C@H](C)[C@H](CN(C)Cc2cccnc2)Oc2cc(C#CCN(C)C)ccc2S1(=O)=O	.	.	.	.	-40[16.7 µM]	.
NC(Cc1ccc(Cl)cc1)c1csc(Nc2ccc(C(=O)c3ccccc3)cc2)n1 (stereo not drawn)	-2	.	.	13	-4	-5
CC(=O)N(C)C[C@@H]1Oc2cc(C#CCC(C)C)ccc2S(=O)(=O)N([C@H](C)CO)C[C@H]1C	.	.	.	.	12[16.7 µM]	.
COCc1nnc(NC(=O)C2CC(=O)N(c3ccc(C)c(Cl)c3)C2)s1 (stereo not drawn)	0	-5	-5	-12	-18	-3
COc1ccc(CNc2ncccc2[N+](=O)[O-])cc1	1	-2	2	-40	-10	-10
CC1=NN(C(=O)c2ccccc2)C(O)(c2ccc(Br)cc2)C1 (stereo not drawn)	2	-1	-2	-68	80*	-4
COCC(=O)N1C[C@@H](C)[C@@H](OC)CN(C)C(=O)c2ccc(NC(=O)c3ccc(F)cc3)cc2OC[C@H]1C	.	.	.	.	2[16.7 µM]	.
CCC(=O)Nc1ccc2c(c1)C(=O)N(C)[C@H]1CC[C@H](CC(=O)Nc3cccc(F)c3)O[C@@H]1CO2	.	.	.	.	8[16.7 µM]	.
CCN1c2ccccc2-c2nc3ccccc3n2C1c1ccco1 (stereo not drawn)	2	-5	2	2	55*	-7
